Calls of active or inactive are those of the source. The rule behind the calls is not given here.
Columns and labels:
[1] = biological target: Cyclin-dependent kinase 2/cyclin E1 (Homo sapiens, UniProt P24941); experiment: Inhibition of CDK2/Cyclin E (unknown origin) expressed in sf9 cells using histone H1 as substrate in presence of [gamma33P]-ATP; format: cell-based
[2] = biological target: Dual specificity tyrosine-phosphorylation-regulated kinase 1A (Homo sapiens) (UniProt Q13627); experiment: Inhibition of recombinant DYRK1A (unknown origin) assessed as residual activity at 1 uM relative to control
[3] = biological target: Casein kinase I isoform delta (Homo sapiens) (UniProt P48730); experiment: Inhibition of recombinant CK1delta (unknown origin) assessed as residual activity at 1 uM relative to control
[4] = biological target: AMP-activated protein kinase, AMPK (Homo sapiens) (UniProt P54646+O43741+P54619+Q9UGJ0+Q9Y478+Q13131+Q9UGI9); experiment: Inhibition of recombinant human AMPK assessed as residual activity at 1 uM relative to control; format: protein-complex assay
[5] = biological target: Serine/threonine-protein kinase PAK 4 (Homo sapiens) (UniProt O96013); experiment: Inhibition of recombinant PAK4 (unknown origin) assessed as residual activity at 1 uM relative to control
[6] = biological target: Serine/threonine-protein kinase Chk2 (Homo sapiens) (UniProt O96017); experiment: Inhibition of recombinant CHK2 (unknown origin) assessed as residual activity at 1 uM relative to control
MCF7 [7] = experiment: Cytotoxicity against human MCF7 cells assessed as reduction in cell viability after 72 hrs by calcein AM staining based fluorescence assay; format: functional
Method in brief: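 Cells were grown in DMEM with 10% FBS, penicillin and streptomycin at 37 °C in 5% CO2. Three doses were tested in triplicate for 72 h.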

[8] = Cell cycle arrest in BrdU pulse-labelled human HCT116 cells assessed as accumulation at late G2/M phase at 125 to 500 nM after 24 hrs by propidium iodide staining based flow cytometry; format: functional; settings: HCT-116
MCF7 [9] = experiment: Cell cycle arrest in BrdU pulse-labelled human MCF7 cells assessed as decrease in cells at S phase at 8 to 250 nM after 24 hrs by propidium iodide staining based flow cytometry; format: functional
MCF7 [10] = experiment: Cell cycle arrest in BrdU pulse-labelled human MCF7 cells assessed as accumulation at subG1 phase at 8 to 250 nM after 24 hrs by propidium iodide staining based flow cytometry; format: functional
HCT-116 [11] = experiment: Induction of apoptosis in human HCT116 cells assessed as decrease in MCL-1 expression incubated for 24 hrs by immunoblotting analysis; format: functional, cell-based
Method in brief: (§1)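 HCT-116 cells were treated with different doses for 24 h and harvested into Laemmli buffer. Proteins were separated by SDS-PAGE and blotted to nitrocellulose. Membranes were probed overnight with primary antibodies (anti-PARP F-2, anti-Mcl-1 S-19, anti-p53 DO-1), then with peroxidase secondaries. Bands were detected by ECL with a CCD camera, with tubulin as loading control.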

HCT-116 [12] = experiment: Induction of apoptosis in human HCT116 cells assessed as increase in p53 expression at 250 to 500 nM incubated for 24 hrs by immunoblotting analysis; format: functional, cell-based; method in brief: as §1
HCT-116 [13] = experiment: Induction of apoptosis in human HCT116 cells assessed as caspase7 activation using Ac-DEVD-AMC as substrate preincubated for 24 hrs followed by substrate addition measured after 3 hrs by fluorescence assay; format: functional, cell-based
G-361 [14] = experiment: Induction of apoptosis in human G361 cells assessed as caspase3 activation using Ac-DEVD-AMC as substrate at 5 times IC50 preincubated for 24 hrs followed by substrate addition measured after 3 hrs by fluorescence assay; format: functional, cell-based
G-361 [15] = experiment: Induction of apoptosis in human G361 cells assessed as caspase7 activation using Ac-DEVD-AMC as substrate at IC50 preincubated for 24 hrs followed by substrate addition measured after 3 hrs by fluorescence assay; format: functional, cell-based
[16] = biological target: Dual specificity protein kinase TTK (Homo sapiens) (UniProt P33981); experiment: Inhibition of recombinant TTK (unknown origin) assessed as residual activity at 1 uM relative to control
[17] = biological target: Serine/threonine-protein kinase Nek6 (Homo sapiens) (UniProt Q9HC98); experiment: Inhibition of recombinant NEK6 (unknown origin) assessed as residual activity at 1 uM relative to control
[18] = biological target: Dual specificity mitogen-activated protein kinase kinase 1 (Homo sapiens) (UniProt Q02750); experiment: Inhibition of recombinant MKK1 (unknown origin) assessed as residual activity at 1 uM relative to control
[19] = biological target: Aurora kinase B (Homo sapiens) (UniProt Q96GD4); experiment: Inhibition of recombinant Aurora B (unknown origin) assessed as residual activity at 1 uM relative to control
[20] = biological target: Ephrin type-A receptor 2 (Homo sapiens) (UniProt P29317); experiment: Inhibition of recombinant EPHA2 (unknown origin) assessed as residual activity at 1 uM relative to control
[21] = biological target: Eukaryotic elongation factor 2 kinase (Homo sapiens) (UniProt O00418); experiment: Inhibition of recombinant EF2K (unknown origin) assessed as residual activity at 1 uM relative to control
[22] = biological target: Ribosomal protein S6 kinase alpha-5 (Homo sapiens) (UniProt O75582); experiment: Inhibition of recombinant MSK1 (unknown origin) assessed as residual activity at 1 uM relative to control
[23] = biological target: Mitogen-activated protein kinase kinase kinase 11 (Homo sapiens) (UniProt Q16584); experiment: Inhibition of recombinant MLK3 (unknown origin) assessed as residual activity at 1 uM relative to control
[24] = biological target: Tyrosine-protein kinase BTK (Homo sapiens) (UniProt Q06187); experiment: Inhibition of recombinant BTK (unknown origin) assessed as residual activity at 1 uM relative to control
[25] = biological target: MAP/microtubule affinity-regulating kinase 3 (Homo sapiens) (UniProt P27448); experiment: Inhibition of recombinant MARK3 (unknown origin) assessed as residual activity at 1 uM relative to control
[26] = biological target: Protein kinase C alpha type (Homo sapiens) (UniProt P17252); experiment: Inhibition of recombinant PKCalpha (unknown origin) assessed as residual activity at 1 uM relative to control
[27] = biological target: Serine/threonine-protein kinase D1 (Homo sapiens) (UniProt Q15139); experiment: Inhibition of recombinant PKD1 (unknown origin) assessed as residual activity at 1 uM relative to control
[28] = biological target: Serine/threonine-protein kinase N2 (Homo sapiens) (UniProt Q16513); experiment: Inhibition of recombinant PRK2 (unknown origin) assessed as residual activity at 1 uM relative to control
[29] = biological target: Rho-associated protein kinase 2 (Homo sapiens) (UniProt O75116); experiment: Inhibition of recombinant ROCK2 (unknown origin) assessed as residual activity at 1 uM relative to control
[30] = biological target: Tyrosine-protein kinase JAK2 (Homo sapiens) (UniProt O60674); experiment: Inhibition of recombinant JAK2 (unknown origin) assessed as residual activity at 1 uM relative to control
[31] = biological target: Insulin-like growth factor 1 receptor (Homo sapiens) (UniProt P08069); experiment: Inhibition of recombinant IGF1R (unknown origin) assessed as residual activity at 1 uM relative to control
[32] = biological target: Interleukin-1 receptor-associated kinase 4 (Homo sapiens) (UniProt Q9NWZ3); experiment: Inhibition of recombinant IRAK4 (unknown origin) assessed as residual activity at 1 uM relative to control
Sequence of Interleukin-1 receptor-associated kinase 4 (Homo sapiens) (Q9NWZ3 whole entry): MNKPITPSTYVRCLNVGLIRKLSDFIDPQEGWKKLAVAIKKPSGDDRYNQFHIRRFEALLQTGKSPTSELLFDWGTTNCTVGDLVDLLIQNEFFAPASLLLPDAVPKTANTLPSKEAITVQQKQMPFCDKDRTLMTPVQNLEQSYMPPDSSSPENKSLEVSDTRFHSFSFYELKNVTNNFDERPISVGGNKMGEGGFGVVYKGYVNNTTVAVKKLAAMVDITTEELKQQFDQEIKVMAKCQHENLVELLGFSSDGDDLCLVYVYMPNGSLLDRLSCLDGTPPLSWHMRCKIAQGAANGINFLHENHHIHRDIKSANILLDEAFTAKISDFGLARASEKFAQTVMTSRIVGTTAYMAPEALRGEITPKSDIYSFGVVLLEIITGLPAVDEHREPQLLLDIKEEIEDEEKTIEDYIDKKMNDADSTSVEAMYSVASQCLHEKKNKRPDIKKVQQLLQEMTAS

Sequence of Mitogen-activated protein kinase kinase kinase 11 (Homo sapiens) (Q16584 whole entry, looked up): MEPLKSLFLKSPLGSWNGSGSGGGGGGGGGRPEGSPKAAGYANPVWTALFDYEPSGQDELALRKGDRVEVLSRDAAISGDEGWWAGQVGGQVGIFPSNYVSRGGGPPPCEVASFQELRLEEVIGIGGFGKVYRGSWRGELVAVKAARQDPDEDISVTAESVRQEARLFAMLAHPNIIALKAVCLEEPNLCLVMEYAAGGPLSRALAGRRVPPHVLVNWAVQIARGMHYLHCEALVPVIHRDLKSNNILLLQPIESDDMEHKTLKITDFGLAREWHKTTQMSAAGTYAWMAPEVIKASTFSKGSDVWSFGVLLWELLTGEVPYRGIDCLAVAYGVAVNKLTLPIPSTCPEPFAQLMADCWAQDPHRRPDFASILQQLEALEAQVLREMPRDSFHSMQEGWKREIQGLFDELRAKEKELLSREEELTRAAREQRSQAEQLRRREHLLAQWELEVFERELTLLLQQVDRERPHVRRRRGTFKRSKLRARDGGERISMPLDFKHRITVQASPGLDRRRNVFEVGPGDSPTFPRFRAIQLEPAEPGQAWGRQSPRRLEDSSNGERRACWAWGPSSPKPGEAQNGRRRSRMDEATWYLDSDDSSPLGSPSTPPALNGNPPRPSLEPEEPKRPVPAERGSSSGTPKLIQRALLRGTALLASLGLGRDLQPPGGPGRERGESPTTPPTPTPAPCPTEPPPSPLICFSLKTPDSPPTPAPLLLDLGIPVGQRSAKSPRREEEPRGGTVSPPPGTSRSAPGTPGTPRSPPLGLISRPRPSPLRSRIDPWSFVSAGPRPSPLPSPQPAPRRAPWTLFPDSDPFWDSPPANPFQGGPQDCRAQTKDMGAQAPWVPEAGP
Sequence of Serine/threonine-protein kinase PAK 4 (Homo sapiens) (O96013 whole entry, looked up): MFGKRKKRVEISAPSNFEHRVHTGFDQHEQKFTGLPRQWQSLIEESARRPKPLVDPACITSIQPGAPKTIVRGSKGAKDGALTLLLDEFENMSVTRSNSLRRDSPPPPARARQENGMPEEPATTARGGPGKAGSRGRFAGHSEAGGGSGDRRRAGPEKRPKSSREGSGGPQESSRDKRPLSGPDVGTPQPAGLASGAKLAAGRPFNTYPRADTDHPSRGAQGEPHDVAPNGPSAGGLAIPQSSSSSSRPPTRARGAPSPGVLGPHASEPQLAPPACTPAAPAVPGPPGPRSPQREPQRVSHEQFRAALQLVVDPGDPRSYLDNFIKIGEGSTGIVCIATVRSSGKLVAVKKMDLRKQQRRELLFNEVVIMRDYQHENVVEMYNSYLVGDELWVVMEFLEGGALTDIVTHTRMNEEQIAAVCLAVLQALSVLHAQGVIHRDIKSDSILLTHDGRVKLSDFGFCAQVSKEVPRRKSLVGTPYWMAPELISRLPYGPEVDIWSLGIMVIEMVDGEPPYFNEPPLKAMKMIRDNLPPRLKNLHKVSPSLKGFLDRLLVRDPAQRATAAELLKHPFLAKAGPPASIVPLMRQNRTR
Sequence of Serine/threonine-protein kinase Chk2 (Homo sapiens) (O96017 whole entry): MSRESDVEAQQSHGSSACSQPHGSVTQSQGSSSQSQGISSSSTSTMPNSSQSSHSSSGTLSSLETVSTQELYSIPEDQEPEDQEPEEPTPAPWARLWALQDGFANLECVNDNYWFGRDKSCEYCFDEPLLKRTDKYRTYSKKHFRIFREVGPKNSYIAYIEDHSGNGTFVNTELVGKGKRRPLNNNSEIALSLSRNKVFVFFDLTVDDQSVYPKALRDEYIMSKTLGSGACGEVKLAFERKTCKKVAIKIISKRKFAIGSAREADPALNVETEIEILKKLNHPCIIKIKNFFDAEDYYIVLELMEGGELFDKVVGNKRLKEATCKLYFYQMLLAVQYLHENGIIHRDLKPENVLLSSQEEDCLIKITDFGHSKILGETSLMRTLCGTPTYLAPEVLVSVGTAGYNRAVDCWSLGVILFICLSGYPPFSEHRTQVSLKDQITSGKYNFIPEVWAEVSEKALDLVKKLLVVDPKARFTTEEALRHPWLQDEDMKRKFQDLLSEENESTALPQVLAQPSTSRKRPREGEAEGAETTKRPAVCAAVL
Sequence of Serine/threonine-protein kinase Nek6 (Homo sapiens) (Q9HC98 whole entry): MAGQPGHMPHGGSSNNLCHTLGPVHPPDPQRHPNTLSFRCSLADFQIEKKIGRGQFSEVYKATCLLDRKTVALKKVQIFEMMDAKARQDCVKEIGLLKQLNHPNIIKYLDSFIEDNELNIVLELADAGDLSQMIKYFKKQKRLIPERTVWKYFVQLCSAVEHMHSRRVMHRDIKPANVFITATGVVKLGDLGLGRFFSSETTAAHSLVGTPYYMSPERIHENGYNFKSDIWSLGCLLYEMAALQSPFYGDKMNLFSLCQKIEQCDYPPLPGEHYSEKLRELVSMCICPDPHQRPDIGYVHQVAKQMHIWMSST
Sequence of Dual specificity protein kinase TTK (Homo sapiens) (P33981 whole entry): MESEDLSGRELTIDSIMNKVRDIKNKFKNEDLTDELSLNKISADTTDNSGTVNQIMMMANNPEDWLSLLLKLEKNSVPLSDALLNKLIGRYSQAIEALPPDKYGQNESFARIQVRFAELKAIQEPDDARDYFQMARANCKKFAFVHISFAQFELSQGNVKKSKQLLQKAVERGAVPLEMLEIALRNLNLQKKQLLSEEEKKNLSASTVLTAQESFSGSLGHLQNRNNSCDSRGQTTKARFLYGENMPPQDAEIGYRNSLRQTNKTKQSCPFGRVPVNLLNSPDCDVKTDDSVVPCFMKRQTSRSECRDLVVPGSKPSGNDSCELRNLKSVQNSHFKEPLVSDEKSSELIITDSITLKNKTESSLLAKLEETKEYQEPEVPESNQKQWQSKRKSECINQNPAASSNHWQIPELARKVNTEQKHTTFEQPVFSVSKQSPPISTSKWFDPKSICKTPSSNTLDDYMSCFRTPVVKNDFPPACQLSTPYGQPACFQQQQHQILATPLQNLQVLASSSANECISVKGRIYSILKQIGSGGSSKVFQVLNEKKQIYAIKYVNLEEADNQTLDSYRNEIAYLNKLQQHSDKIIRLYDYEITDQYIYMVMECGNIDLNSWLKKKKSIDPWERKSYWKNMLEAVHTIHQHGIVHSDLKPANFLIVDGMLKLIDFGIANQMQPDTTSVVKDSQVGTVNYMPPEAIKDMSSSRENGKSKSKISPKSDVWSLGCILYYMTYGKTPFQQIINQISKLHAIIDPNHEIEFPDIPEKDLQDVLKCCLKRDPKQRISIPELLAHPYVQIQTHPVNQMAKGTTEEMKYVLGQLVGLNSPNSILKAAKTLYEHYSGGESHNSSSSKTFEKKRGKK
Sequence of Insulin-like growth factor 1 receptor (Homo sapiens) (P08069 31-736 limits assumed): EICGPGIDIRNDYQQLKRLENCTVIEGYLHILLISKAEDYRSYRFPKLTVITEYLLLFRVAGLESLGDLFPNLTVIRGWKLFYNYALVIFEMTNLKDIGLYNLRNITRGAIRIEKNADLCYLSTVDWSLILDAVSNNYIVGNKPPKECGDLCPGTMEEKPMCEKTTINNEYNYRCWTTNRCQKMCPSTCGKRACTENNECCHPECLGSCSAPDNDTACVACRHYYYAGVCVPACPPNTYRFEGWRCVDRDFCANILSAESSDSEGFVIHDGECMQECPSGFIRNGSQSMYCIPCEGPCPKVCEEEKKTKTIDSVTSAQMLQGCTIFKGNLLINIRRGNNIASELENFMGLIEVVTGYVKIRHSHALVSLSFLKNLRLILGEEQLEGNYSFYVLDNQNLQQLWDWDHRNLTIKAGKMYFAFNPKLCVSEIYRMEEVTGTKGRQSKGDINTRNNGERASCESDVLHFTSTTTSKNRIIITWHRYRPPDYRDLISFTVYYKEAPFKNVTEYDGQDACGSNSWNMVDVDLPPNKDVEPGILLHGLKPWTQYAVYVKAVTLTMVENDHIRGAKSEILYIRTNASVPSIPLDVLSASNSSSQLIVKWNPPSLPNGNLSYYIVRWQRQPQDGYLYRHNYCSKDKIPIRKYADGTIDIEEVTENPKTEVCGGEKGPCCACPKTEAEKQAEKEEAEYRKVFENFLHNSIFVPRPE
Sequence of Insulin-like growth factor 1 receptor (Homo sapiens) (P08069 741-1367 limits assumed): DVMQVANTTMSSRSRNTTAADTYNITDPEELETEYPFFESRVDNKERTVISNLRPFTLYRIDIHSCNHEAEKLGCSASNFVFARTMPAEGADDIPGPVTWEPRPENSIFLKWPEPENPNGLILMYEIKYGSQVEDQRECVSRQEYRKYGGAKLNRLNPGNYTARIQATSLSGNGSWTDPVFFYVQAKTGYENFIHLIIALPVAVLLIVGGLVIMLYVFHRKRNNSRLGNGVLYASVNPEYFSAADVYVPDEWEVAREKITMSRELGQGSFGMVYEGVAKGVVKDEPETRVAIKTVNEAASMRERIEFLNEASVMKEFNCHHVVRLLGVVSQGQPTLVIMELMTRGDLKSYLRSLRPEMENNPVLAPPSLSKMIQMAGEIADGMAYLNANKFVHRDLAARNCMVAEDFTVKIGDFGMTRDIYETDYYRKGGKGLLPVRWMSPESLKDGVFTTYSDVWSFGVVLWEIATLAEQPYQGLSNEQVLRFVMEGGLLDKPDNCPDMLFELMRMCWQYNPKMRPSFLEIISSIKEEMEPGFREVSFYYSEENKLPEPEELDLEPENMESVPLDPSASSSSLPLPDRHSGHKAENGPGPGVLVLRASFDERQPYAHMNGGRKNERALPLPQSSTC

CC(O)CNc1nc(NCc2ccc(-c3ccccn3)cc2)c2[nH]nc(C(C)C)c2n1 (stereo not drawn)
IC50 [1]: 0.021 µM
Activity [2]: 60%
Activity [3]: 67%
Activity [4]: 68%
Activity [5]: 69%
Activity [6]: 79%
Activity (MCF7 [7]): Dose-dependent effect
IC50 (MCF7 [7]; MCF7, 72 h): 0.027 µM
Activity [8]: Active
Activity (MCF7 [9]): Active
Activity (MCF7 [10]): Active
Activity (HCT-116 [11]): Dose-dependent effect
Activity (HCT-116 [12]): Active
Activity (HCT-116 [13]): Dose-dependent effect
Activity (G-361 [14]): Active
Activity (G-361 [15]): Active
Activity [16]: 79%
Activity [17]: 85%
Activity [18]: 87%
Activity [19]: 89%
Activity [20]: 92%
Activity [21]: 92%
Activity [22]: 97%
Activity [23]: 98%
Activity [24]: > 100%
Activity [25]: > 100%
Activity [26]: > 100%
Activity [27]: > 100%
Activity [28]: > 100%
Activity [29]: > 100%
Activity [30]: > 100%
Activity [31]: > 100%
Activity [32]: > 100%

From ChEMBL document CHEMBL3774312, “5-Substituted 3-isopropyl-7-[4-(2-pyridyl)benzyl]amino-1(2)H-pyrazolo[4,3-d]pyrimidines with anti-proliferative activity as potent and selective inhibitors of cyclin-dependent kinases” (Eur J Med Chem, 2016)
